Test results reported in ChEMBL document CHEMBL5247578, “Effective synthesis of benzimidazoles-imidazo[1,2-a]pyrazine conjugates: A comparative study of mono-and bis-benzimidazoles for antitumor activity” (Eur J Med Chem, 2019).

What was measured:
Assay type in all cases: functional
[1] = test system: MDA-MB-231; test: Antiproliferative activity against human MDA-MB-231 cells assessed as cell growth inhibition at 10 uM incubated for 48 hrs by sulforhodamine B assay relative to control
How it was run: (§1)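 NCI-60 single-dose screen at 10^-5 M. Cells grown in RPMI 1640 with 5% FBS and 2 mM L-glutamine, plated at 5,000–40,000 cells/well, and preincubated 24 h. Drug (DMSO stock) added and incubated 48 h at 37 °C, 5% CO2. Adherent cells fixed with cold TCA, stained with 0.4% SRB in 1% acetic acid, dye solubilized in 10 mM trizma base, A515 read. Percent growth taken against time-zero and untreated control.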

[2] = test system: MCF7; test: Antiproliferative activity against human MCF7 cells assessed as cell growth inhibition at 10 uM incubated for 48 hrs by sulforhodamine B assay relative to control; how it was run: as §1
[3] = test system: UO-31; test: Antiproliferative activity against human UO-31 cells assessed as cell growth inhibition at 10 uM incubated for 48 hrs by sulforhodamine B assay relative to control; how it was run: as §1
[4] = test system: SN12C; test: Antiproliferative activity against human SN12C cells assessed as cell growth inhibition at 10 uM incubated for 48 hrs by sulforhodamine B assay relative to control; how it was run: as §1
[5] = test system: CAKI-1; test: Antiproliferative activity against human CAKI-1 cells assessed as cell growth inhibition at 10 uM incubated for 48 hrs by sulforhodamine B assay relative to control
How it was run: (§2)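 Single-dose NCI-60 prescreen at 10^-5 M. Cells in RPMI 1640 with 5% FBS and 2 mM L-glutamine, seeded 5,000–40,000 cells/well with 24 h preincubation, then drug exposure for 48 h at 37 °C under 5% CO2. Growth read by SRB staining of TCA-fixed cells at 515 nm against time-zero and untreated controls. Negative growth values denote cell kill.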

[6] = test system: 786-0; test: Antiproliferative activity against human 786-0 cells assessed as cell growth inhibition at 10 uM incubated for 48 hrs by sulforhodamine B assay relative to control; how it was run: as §2
[7] = test system: NCI/ADR-RES; test: Antiproliferative activity against human NCI/ADR-RES cells assessed as cell growth inhibition at 10 uM incubated for 48 hrs by sulforhodamine B assay relative to control; how it was run: as §1
[8] = test system: OVCAR-4; test: Antiproliferative activity against human OVCAR-4 cells assessed as cell growth inhibition at 10 uM incubated for 48 hrs by sulforhodamine B assay relative to control; how it was run: as §1
[9] = test system: IGROV-1; test: Antiproliferative activity against human IGROV-1 cells assessed as cell growth inhibition at 10 uM incubated for 48 hrs by sulforhodamine B assay relative to control; how it was run: as §1
[10] = test system: SK-MEL-5; test: Antiproliferative activity against human SK-MEL-5 cells assessed as cell growth inhibition at 10 uM incubated for 48 hrs by sulforhodamine B assay relative to control; how it was run: as §1
[11] = test system: MDA-MB-435; test: Antiproliferative activity against human MDA-MB-435 cells assessed as cell growth inhibition at 10 uM incubated for 48 hrs by sulforhodamine B assay relative to control; how it was run: as §1
[12] = test system: SNB-19; test: Antiproliferative activity against human SNB-19 cells assessed as cell growth inhibition at 10 uM incubated for 48 hrs by sulforhodamine B assay relative to control; how it was run: as §1
[13] = test system: SF-539; test: Antiproliferative activity against human SF-539 cells assessed as cell growth inhibition at 10 uM incubated for 48 hrs by sulforhodamine B assay relative to control; how it was run: as §1
[14] = test system: SF-295; test: Antiproliferative activity against human SF-295 cells assessed as cell growth inhibition at 10 uM incubated for 48 hrs by sulforhodamine B assay relative to control; how it was run: as §1
[15] = test system: HCT-15; test: Antiproliferative activity against human HCT-15 cells assessed as cell growth inhibition at 10 uM incubated for 48 hrs by sulforhodamine B assay relative to control
How it was run: (§3)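 NCI-60 one-dose prescreen at 10^-5 M. Cells grown in RPMI 1640 with 5% FBS and 2 mM glutamine, preincubated 24 h, then exposed 48 h at 37 °C. Adherent lines TCA-fixed, SRB-stained, A515 read. Growth percent relative to time-zero and control; negative values mean cell kill.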

[16] = test system: COLO 205; test: Antiproliferative activity against human COLO 205 cells assessed as cell growth inhibition at 10 uM incubated for 48 hrs by sulforhodamine B assay relative to control; how it was run: as §2
[17] = test system: NCI-H23; test: Antiproliferative activity against human NCI-H23 cells assessed as cell growth inhibition at 10 uM incubated for 48 hrs by sulforhodamine B assay relative to control; how it was run: as §1
[18] = test system: NCI-H226; test: Antiproliferative activity against human NCI-H226 cells assessed as cell growth inhibition at 10 uM incubated for 48 hrs by sulforhodamine B assay relative to control; how it was run: as §1
[19] = test system: HOP-92; test: Antiproliferative activity against human HOP-92 cells assessed as cell growth inhibition at 10 uM incubated for 48 hrs by sulforhodamine B assay relative to control; how it was run: as §3
[20] = test system: HOP-62; test: Antiproliferative activity against human HOP-62 cells assessed as cell growth inhibition at 10 uM incubated for 48 hrs by sulforhodamine B assay relative to control; how it was run: as §3
[21] = test system: MOLT-4; test: Antiproliferative activity against human MOLT-4 cells assessed as cell growth inhibition at 10 uM incubated for 48 hrs by sulforhodamine B assay relative to control; how it was run: as §1
[22] = test system: BT-549; test: Antiproliferative activity against human BT-549 cells assessed as cell growth inhibition at 10 uM incubated for 48 hrs by sulforhodamine B assay relative to control; how it was run: as §2
[23] = test system: UACC-257; test: Antiproliferative activity against human UACC-257 cells assessed as cell growth inhibition at 10 uM incubated for 48 hrs by sulforhodamine B assay relative to control; how it was run: as §1
[24] = test system: Malme-3M; test: Antiproliferative activity against human Malme-3M cells assessed as cell growth inhibition at 10 uM incubated for 48 hrs by sulforhodamine B assay relative to control; how it was run: as §1
[25] = test system: HCC 2998; test: Antiproliferative activity against human HCC 2998 cells assessed as cell growth inhibition at 10 uM incubated for 48 hrs by sulforhodamine B assay relative to control; how it was run: as §3
[26] = test system: K562; test: Antiproliferative activity against human K562 cells assessed as cell growth inhibition at 10 uM incubated for 48 hrs by sulforhodamine B assay relative to control; how it was run: as §1
[27] = test system: NCI-H322M; test: Antiproliferative activity against human NCI-H322M cells assessed as cell growth inhibition at 10 uM incubated for 48 hrs by sulforhodamine B assay relative to control; how it was run: as §1

SMILES	inhibition at 10 µM [1] [%]	inhibition at 10 µM [2] [%]	inhibition at 10 µM [3] [%]	inhibition at 10 µM [4] [%]	inhibition at 10 µM [5] [%]	inhibition at 10 µM [6] [%]	inhibition at 10 µM [7] [%]	inhibition at 10 µM [8] [%]	inhibition at 10 µM [9] [%]	inhibition at 10 µM [10] [%]	inhibition at 10 µM [11] [%]	inhibition at 10 µM [12] [%]	inhibition at 10 µM [13] [%]	inhibition at 10 µM [14] [%]	inhibition at 10 µM [15] [%]	inhibition at 10 µM [16] [%]	inhibition at 10 µM [17] [%]	inhibition at 10 µM [18] [%]	inhibition at 10 µM [20] [%]	inhibition at 10 µM [21] [%]	other results
Cc1cccc(-c2cn3ccnc3c(-c3ccc4ncn(Cc5ccccc5)c4c3)n2)c1	28.4	22.2	41.7	4.72	24.8	21.4	12.1	19.3	9.51	10.1	0.94	2.58	7.28	14.3	35.2	11.3	9.09	1.18	9.68	36.9	inhibition at 10 µM [19]: 28.7%
c1cn2cc(-c3ccc4c(c3)ncn4C3CCCCC3)nc(-c3ccc4ncn(C5CCCCC5)c4c3)c2n1	28.9	19.1	25.6	20.5	15.9	25.8	27	–	8.51	36.8	7.38	10.6	35.7	50.6	35.6	6.71	20.5	18.8	16.8	56.9	inhibition at 10 µM [22]: 27.7%; inhibition at 10 µM [23]: 14.9%; inhibition at 10 µM [24]: 5.14%; inhibition at 10 µM [25]: 15.5%; inhibition at 10 µM [26]: 38.5%
c1ccc2c(-c3cn4ccnc4c(-c4ccc5ncn(C6CCCCC6)c5c4)n3)cccc2c1	20.8	13	23	11.7	25.1	6.33	4.43	19.7	–	4.06	–	9.08	–	6.34	4.46	–	4.32	9.45	19.6	44.7	inhibition at 10 µM [25]: 2.23%; inhibition at 10 µM [27]: 4.74%; inhibition at 10 µM [26]: 30.9%
